In ChEMBL document CHEMBL1122744, “2-Chloroethyl (methylsulfonyl)methanesulfonate and related (methylsulfonyl)methanesulfonates. Antineoplastic activity in vivo” (J Med Chem, 1984):
Several values for one entry are separate records, joined by “and”; a condition that tells them apart may be missing. Equal values may be shown once.

Columns and labels:
Mus musculus [1] = experiment: Median survival time of the untreated control groups, in which there are no 30-day survivors at dose 50 mg/kg in exp1; assay type: functional
Mus musculus [2] = experiment: Change in weight by day 5, obtained by subtracting treated groups of animals minus control groups of animals at dose 25 mg/kg in exp1.; assay type: functional
Outline: (§1)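 Mice were inoculated ip with 10^6 P388 leukemia cells on day 0, when treated and control mice weighed 19–22 g. Treatment was given ip once daily on days 1–5, within about 5 min of preparing the solution or suspension. Groups of six (occasionally five) were treated, with 30 untreated inoculated mice as controls. The day-5 weight change is the mean treated change minus the mean control change.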

[3] = Ratio of median survival times for non-survivors at dose 12 mg/kg in exp2; assay type: functional; details: 12 mg/kg
Outline: (§2)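 Mice were inoculated ip with 10^6 P388 leukemia cells on day 0. Groups of six (occasionally five) were dosed ip qd on days 1–5 with fresh suspensions; 30 mice served as untreated controls. Deaths were recorded daily up to day 60. T/C% compares the median survival of treated non-survivors (<60 days) with the control median. Medians used grouped data when there were no 30-day survivors, otherwise ungrouped data. t = toxic.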

Mus musculus [4] = experiment: Mortality by day 5 expressed as number of mice died to the total treated at dose 6 mg/kg in exp2; 0/6; assay type: ADME, organism-based; set-up: dose 6 mg/kg; details: in vivo
Mus musculus [5] = experiment: Change in weight by day 5, obtained by subtracting treated groups of animals minus control groups of animals at dose 6 mg/kg in exp2; assay type: functional
Outline: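 Mice were inoculated ip with 10^6 P388 leukemia cells on day 0 and weighed 19–22 g that day. Compound was given ip once daily on days 1–5, within about 5 min of preparing the solution or suspension, to groups of six (occasionally five). Thirty inoculated untreated mice served as controls. The value is the average weight change of treated mice minus that of controls on day 5.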

Mus musculus [6] = experiment: Mortality by day 5 expressed as number of mice died to the total treated at dose 100 mg/kg in exp1; 6/6; assay type: ADME, organism-based; set-up: dose 100 mg/kg; details: in vivo
[7] = Ratio of number of 30-day survivors to the total treated mice at dose 25 mg/kg in exp2; 3/6; assay type: functional
[8] = Ratio of median survival times for non-survivors at dose 50 mg/kg in exp1; t= toxic; assay type: ADME, organism-based; set-up: dose 50 mg/kg; details: in vivo
Mus musculus [9] = experiment: Median survival time of the treated control groups, in which there are no 30-day survivors at dose 25 mg/kg in exp1*-based on the four of six that survived bryond 5th day; assay type: functional
Mus musculus [10] = experiment: Median survival time of the untreated control groups, in which there are no 30-day survivors at dose 25 mg/kg in exp1; assay type: functional
Mus musculus [11] = experiment: Median survival time of the treated control groups, in which there are no 30-day survivors at dose 25 mg/kg in exp2; assay type: functional
[12] = Ratio of median survival times for non-survivors at dose 25 mg/kg in exp1*-based on the four of six that survived bryond 5th day; assay type: functional
[13] = Ratio of number of 60-day survivors to the total treated mice at dose 25 mg/kg in exp2; 1/6; assay type: functional
[14] = Ratio of number of 30-day survivors to the total treated mice at dose 25 mg/kg in exp1; 2/6; assay type: functional
[15] = Ratio of median survival times for non-survivors at dose 100 mg/kg in exp1; t=toxic; assay type: ADME, organism-based; set-up: dose 100 mg/kg; details: in vivo; outline: as §2
Mus musculus [16] = experiment: Mortality by day 5 expressed as number of mice died to the total treated at dose 25 mg/kg in exp2; 0/6; assay type: ADME, organism-based; set-up: dose 25 mg/kg; details: in vivo
Mus musculus [17] = experiment: Median survival time of the treated control groups, in which there are no 30-day survivors at dose 12 mg/kg in exp2; assay type: functional; details: 12 mg/kg
Mus musculus [18] = experiment: Median survival time of the untreated control groups, in which there are no 30-day survivors at dose 25 mg/kg in exp2; assay type: functional
[19] = Ratio of number of 60-day survivors to the total treated mice at dose 25 mg/kg in exp1; 0/6; assay type: functional
[20] = Ratio of number of 60-day survivors to the total treated mice at dose 25 mg/kg in exp2; 2/6; assay type: functional
Mus musculus [21] = experiment: Mortality by day 5 expressed as number of mice died to the total treated at dose 25 mg/kg in exp1; 2/6; assay type: ADME, organism-based; set-up: dose 25 mg/kg; details: in vivo
Mus musculus [22] = experiment: Change in weight by day 5, obtained by subtracting treated groups of animals minus control groups of animals at dose 25 mg/kg in exp2; assay type: functional; outline: as §1
Mus musculus [23] = experiment: Mortality by day 5 expressed as number of mice died to the total treated at dose 200 mg/kg in exp1; 5/6; assay type: ADME, organism-based; set-up: dose 200 mg/kg; details: in vivo
Mus musculus [24] = experiment: Change in weight by day 5, obtained by subtracting treated groups of animals minus control groups of animals at dose 12 mg/kg in exp2; assay type: functional; outline: as §1
[25] = Ratio of median survival times for non-survivors at dose 25 mg/kg in exp2; assay type: functional; outline: as §2
Mus musculus [26] = experiment: Median survival time of the untreated control groups, in which there are no 30-day survivors at dose 100 mg/kg in exp1; assay type: functional
Mus musculus [27] = experiment: Change in weight by day 5, obtained by subtracting treated groups of animals minus control groups of animals at dose 50 mg/kg in exp2; assay type: functional; outline: as §1
Mus musculus [28] = experiment: Median survival time of the untreated control groups, in which there are no 30-day survivors at dose 12 mg/kg in exp2; assay type: functional
Mus musculus [29] = experiment: Mortality by day 5 expressed as number of mice died to the total treated at dose 50 mg/kg in exp1; 6/6; assay type: ADME, organism-based; set-up: dose 50 mg/kg; details: in vivo
Mus musculus [30] = experiment: Median survival time of the treated control groups, in which there are no 30-day survivors at dose 50 mg/kg in exp1; assay type: functional
Mus musculus [31] = experiment: Change in weight by day 5, obtained by subtracting treated groups of animals minus control groups of animals at dose 100 mg/kg in exp1.; assay type: functional; outline: as §1
Mus musculus [32] = experiment: Change in weight by day 5, obtained by subtracting treated groups of animals minus control groups of animals at dose 50 mg/kg in exp1.; assay type: functional; outline: as §1
[33] = Ratio of median survival times for non-survivors at dose 200 mg/kg in exp1; t= toxic; assay type: ADME, organism-based; set-up: dose 200 mg/kg; details: in vivo; outline: as §2
[34] = Ratio of median survival times for non-survivors at dose 100 mg/kg in exp1; assay type: functional; set-up: unit: %; outline: as §2
Mus musculus [35] = experiment: Mortality by day 5 expressed as number of mice died to the total treated at dose 50 mg/kg in exp1; 0/6; assay type: ADME, organism-based; set-up: dose 50 mg/kg; details: in vivo
Mus musculus [36] = experiment: Median survival time of the treated control groups, in which there are no 30-day survivors at dose 100 mg/kg in exp1; assay type: functional
Mus musculus [37] = experiment: Mortality by day 5 expressed as number of mice died to the total treated at dose 100 mg/kg in exp1; 0/6; assay type: ADME, organism-based; set-up: dose 100 mg/kg; details: in vivo
[38] = Ratio of median survival times for non-survivors at dose 50 mg/kg in exp1; assay type: functional; set-up: unit: %; outline: as §2
Mus musculus [39] = experiment: Median survival time of the untreated control groups, in which there are no 30-day survivors at dose 200 mg/kg in exp1; assay type: functional

In the case of `CS(=O)(=O)CS(=O)(=O)OCCF`, the Median survival time (Mus musculus [1]) is reported as 11.2, the Change in weight (Mus musculus [2]) is reported as -4.3 and the Ratio [3] is reported as 188 and 142. It also gave a Mortality (Mus musculus [4]) of 0, a Change in weight (Mus musculus [5]) of -1.8 and a Mortality (Mus musculus [6]) of 6. The Ratio [7] was 3, the Ratio [8] was “Toxic” and the Median survival time (Mus musculus [9]) was 31. It also gave a Median survival time (Mus musculus [10]) of 11.2, a Median survival time (Mus musculus [11]) of 30 and a Ratio [12] of 277. The Ratio [13] was 1, the Ratio [14] was 2 and the Ratio [15] was “Toxic”. For the same compound, the Mortality (Mus musculus [16]) was 0, the Median survival time (Mus musculus [17]) was 19.8 and 15 and the Median survival time (Mus musculus [18]) was 10.5. The Ratio [19] was 0, the Ratio [20] was 2 and the Mortality (Mus musculus [21]) was 2. For the same compound, the Change in weight (Mus musculus [22]) was -5.6, the Mortality (Mus musculus [23]) was 5 and the Change in weight (Mus musculus [24]) was -3.7. For the same compound, the Ratio [25] was 286, the Median survival time (Mus musculus [26]) was 11.2 and the Change in weight (Mus musculus [27]) was -4.8. It also gave a Median survival time (Mus musculus [28]) of 10.5 and a Mortality (Mus musculus [29]) of 6.

In the case of `O=S(=O)(CCl)OCCBr`, the Median survival time (Mus musculus [1]) is reported as 11.1, the Median survival time (Mus musculus [30]) is reported as 12.3 and the Change in weight (Mus musculus [31]) is reported as -1.5. The Change in weight (Mus musculus [32]) was -0.5, the Ratio [33] was “Toxic” and the Ratio [34] was 114. It also gave a Mortality (Mus musculus [35]) of 0, a Median survival time (Mus musculus [36]) of 12.7 and a Mortality (Mus musculus [23]) of 5. For the same compound, the Mortality (Mus musculus [37]) was 0, the Ratio [38] was 110 and the Median survival time (Mus musculus [26]) was 11.1. For the same compound, the Median survival time (Mus musculus [39]) was 11.1.
